Results from ChEMBL document CHEMBL1139579, “Structure-activity relationship of a series of cyclohexylpiperidines bearing an amide side chain as antagonists of the human melanocortin-4 receptor” (Bioorg Med Chem Lett, 2005).

Tests used:
[1] = molecular target: T1, Melanocortin receptor 4 (Homo sapiens, UniProt P32245); assay: Stimulation of cAMP levels in the HEK293 cell line at 10 uM; assay type: functional, cell-based
Method in brief: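 Agonism was measured as cAMP levels in HEK293 cells stably expressing human MC4R. The test ligand was applied at 10 μM, and the response was expressed relative to the response to α-MSH.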

[2] = molecular target: T1, Melanocortin receptor 4; assay: Inhibition of [125I]NDP-MSH (radioligand) binding to the hMC4R stably expressed in HEK293 cells; assay type: cell-based
Method in brief: (§1)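 Competition binding was run on HEK293 cells stably transfected with human MC1R, MC3R, MC4R or MC5R, each receptor in its own line. The radioligand was [125I]-NDP-MSH. For the MC4R values, data are the average of two to three independent measurements.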

[3] = molecular target: T2, Melanocortin receptor 3 (Homo sapiens, UniProt P41968); assay: Inhibition of [125I]-NDP-MSH (radioligand) binding to the human MC3R stably expressed in HEK293 cells; assay type: cell-based; method in brief: as §1
T2 sequence (P41968 whole entry): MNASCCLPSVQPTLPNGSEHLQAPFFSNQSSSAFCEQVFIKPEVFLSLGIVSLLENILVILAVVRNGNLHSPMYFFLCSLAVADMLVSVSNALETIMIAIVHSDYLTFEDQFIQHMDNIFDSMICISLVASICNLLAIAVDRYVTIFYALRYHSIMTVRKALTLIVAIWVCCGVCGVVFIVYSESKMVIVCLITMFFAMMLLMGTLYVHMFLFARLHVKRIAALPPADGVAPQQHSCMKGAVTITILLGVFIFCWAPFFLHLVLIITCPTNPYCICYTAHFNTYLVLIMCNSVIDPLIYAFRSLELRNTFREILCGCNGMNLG

[4] = molecular target: Melanocortin receptor 5 (Homo sapiens, UniProt P33032); assay: Inhibition of [125I]NDP-MSH (radioligand) binding to the human MC5R stably expressed in HEK293 cells; assay type: cell-based; method in brief: as §1
Sequence of Melanocortin receptor 5 (P33032 whole entry): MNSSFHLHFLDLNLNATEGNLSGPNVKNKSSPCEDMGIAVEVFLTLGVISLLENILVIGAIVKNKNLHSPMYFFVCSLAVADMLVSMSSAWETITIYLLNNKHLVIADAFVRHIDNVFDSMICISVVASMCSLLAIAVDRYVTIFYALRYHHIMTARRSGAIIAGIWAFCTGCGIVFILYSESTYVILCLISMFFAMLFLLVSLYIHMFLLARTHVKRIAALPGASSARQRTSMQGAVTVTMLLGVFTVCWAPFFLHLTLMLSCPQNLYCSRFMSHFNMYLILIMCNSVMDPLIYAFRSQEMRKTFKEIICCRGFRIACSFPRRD

[5] = molecular target: Melanocyte-stimulating hormone receptor (Homo sapiens, UniProt Q01726); assay: Inhibition of [125I]NDP-MSH (radioligand) binding to human MC1R at 10 um concentration stably expressed in HEK293 cells; assay type: cell-based; settings: for Inhibition: hek293
Sequence of Melanocyte-stimulating hormone receptor (Q01726 whole entry): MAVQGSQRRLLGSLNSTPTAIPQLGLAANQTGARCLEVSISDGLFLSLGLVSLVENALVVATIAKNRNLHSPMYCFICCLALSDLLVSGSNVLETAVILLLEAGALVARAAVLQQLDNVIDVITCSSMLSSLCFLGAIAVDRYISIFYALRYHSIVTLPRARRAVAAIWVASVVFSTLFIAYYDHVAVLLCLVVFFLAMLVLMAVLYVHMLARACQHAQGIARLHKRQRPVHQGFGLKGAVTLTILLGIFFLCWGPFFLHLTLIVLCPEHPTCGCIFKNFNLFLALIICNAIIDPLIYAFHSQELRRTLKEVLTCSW
Method in brief: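 Competition binding was run on HEK293 cells stably expressing human MC1R, with [125I]-NDP-MSH as the radioligand. The value is percent inhibition of binding with the test ligand at 10 µM.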

[6] = molecular target: T1, Melanocortin receptor 4; assay: Inhibition of [125I]-AgRP(83132) (radioligand) binding to the hMC4R stably expressed in HEK293 cells;; assay type: cell-based
Method in brief: (§2)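 Competition binding was run on HEK293 cells stably transfected with human MC4R. The radioligand was [125I]-AgRP(83–132).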

[7] = test system: HEK293; assay: Dose-dependent inhibition of cAMP production stimulated by 10 nM a-MSH in HEK293 cells;; assay type: functional, cell-based, Homo sapiens
Method in brief: (§3)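 Functional antagonism was measured as inhibition of cAMP production in HEK293 cells stably expressing human MC4R. Cells were stimulated with 10 nM α-MSH, and the test ligand was applied over a range of concentrations.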

[8] = molecular target: T1, Melanocortin receptor 4; assay: Inhibition of [125I]-AgRP(83132) (radioligand) binding to the hMC4R stably expressed in HEK293 cells; assay type: cell-based; method in brief: as §2
[9] = test system: HEK293; assay: (§4) Dose-dependent inhibition of cAMP production stimulated by 10 nM a-MSH in HEK293 cells; assay type: functional, cell-based, Homo sapiens; method in brief: as §3
[10] = test system: HEK293; assay: as §4; assay type: functional, cell-based; settings: Homo sapiens; method in brief: as §3
[11] = molecular target: T2, Melanocortin receptor 3; assay: Inhibition of [125I]NDP-MSH (radioligand) binding to the human MC3R stably expressed in HEK293 cells; assay type: cell-based; method in brief: as §1

T1 sequence (P32245 whole entry): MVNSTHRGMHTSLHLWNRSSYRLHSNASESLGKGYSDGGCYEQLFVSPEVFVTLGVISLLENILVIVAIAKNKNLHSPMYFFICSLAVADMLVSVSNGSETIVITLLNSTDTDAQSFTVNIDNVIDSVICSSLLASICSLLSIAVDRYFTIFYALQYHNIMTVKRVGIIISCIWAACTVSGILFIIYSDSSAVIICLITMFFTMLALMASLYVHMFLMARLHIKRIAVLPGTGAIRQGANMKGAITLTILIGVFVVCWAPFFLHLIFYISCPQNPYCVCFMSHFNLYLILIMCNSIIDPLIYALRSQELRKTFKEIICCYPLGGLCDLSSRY

Stimulation [1] [%]	Ki [2] [nM]	SMILES	other results
10	210	NCCC(=O)N[C@H](Cc1ccc(Cl)cc1Cl)C(=O)N1CCN(C2(CNC(=O)c3ccc(Cl)cc3)CCCCC2)CC1	
12	260	COC(=O)c1ccc(NC(=O)NCC2(N3CCN(C(=O)[C@@H](Cc4ccc(Cl)cc4Cl)NC(=O)CCN)CC3)CCCCC2)cc1	
5.9	420	NCCC(=O)N[C@H](Cc1ccc(Cl)cc1Cl)C(=O)N1CCN(C2(CNC(=O)Nc3ccc(Cl)cc3)CCCCC2)CC1	
1	36	COc1ccc(NC(=O)NCC2(N3CCN(C(=O)[C@@H](Cc4ccc(Cl)cc4Cl)NC(=O)CCN)CC3)CCCCC2)cc1	
7.9	190	NCCC(=O)N[C@H](Cc1ccc(Cl)cc1Cl)C(=O)N1CCN(C2(CNC(=O)c3ccc(F)cc3)CCCCC2)CC1	
7.7	250	COc1ccc(C(=O)NCC2(N3CCN(C(=O)[C@@H](Cc4ccc(Cl)cc4Cl)NC(=O)CCN)CC3)CCCCC2)cc1	
7.8	270	Cc1ccc(C(=O)NCC2(N3CCN(C(=O)[C@@H](Cc4ccc(Cl)cc4Cl)NC(=O)CCN)CC3)CCCCC2)cc1	
5.5	210	NCCC(=O)N[C@H](Cc1ccc(Cl)cc1Cl)C(=O)N1CCN(C2(CNC(=O)Nc3ccc(F)cc3)CCCCC2)CC1	
6.4	61	NCCC(=O)N[C@H](Cc1ccc(Cl)cc1Cl)C(=O)N1CCN(C2(CNCc3ccc(F)cc3)CCCCC2)CC1	
1.4	23	NCCC(=O)N[C@H](Cc1ccc(Cl)cc1Cl)C(=O)N1CCN(C2(CNC(=O)Cc3ccc(Cl)cc3)CCCCC2)CC1	
12	240	NCCC(=O)N[C@H](Cc1ccc(Cl)cc1Cl)C(=O)N1CCN(C2(CNC(=O)c3ccc(Br)cc3)CCCCC2)CC1	
2.3	21	NCCC(=O)N[C@H](Cc1ccc(Cl)cc1Cl)C(=O)N1CCN(C2(CNC(=O)Cc3ccc(F)cc3)CCCCC2)CC1	
11	540	NCCC(=O)N[C@H](Cc1ccc(Cl)cc1Cl)C(=O)N1CCN(C2(CNC(=O)Nc3ccc([N+](=O)[O-])cc3)CCCCC2)CC1	
2.7	62	CN(C)c1ccc(NC(=O)NCC2(N3CCN(C(=O)[C@@H](Cc4ccc(Cl)cc4Cl)NC(=O)CCN)CC3)CCCCC2)cc1	

Second part, the compound before the results:

SMILES	Stimulation [1] [%]	Ki [2] [nM]	other results
N#Cc1ccc(CNCC2(N3CCN(C(=O)[C@@H](Cc4ccc(Cl)cc4Cl)NC(=O)CCN)CC3)CCCCC2)cc1	5	92	
NCCC(=O)N[C@H](Cc1ccc(Cl)cc1Cl)C(=O)N1CCN(C2(CNCc3nccs3)CCCCC2)CC1	4.9	49	
COc1ccccc1C(=O)NCC1(N2CCN(C(=O)[C@@H](Cc3ccc(Cl)cc3Cl)NC(=O)CCN)CC2)CCCCC1	6.5	350	
NCCC(=O)N[C@H](Cc1ccc(Cl)cc1Cl)C(=O)N1CCN(C2(CNCc3ccc(C(F)(F)F)cc3)CCCCC2)CC1	4.1	45	
NCCC(=O)N[C@H](Cc1ccc(Cl)cc1Cl)C(=O)N1CCN(C2(CNC(=O)c3ccncc3)CCCCC2)CC1	4.4	150	
CC(C)CNCC1(N2CCN(C(=O)[C@@H](Cc3ccc(Cl)cc3Cl)NC(=O)CCN)CC2)CCCCC1	0.7	180	
NCCC(=O)N[C@H](Cc1ccc(Cl)cc1Cl)C(=O)N1CCN(C2(CNCc3ccccc3)CCCCC2)CC1	5.1	18	
NCCC(=O)N[C@H](Cc1ccc(Cl)cc1Cl)C(=O)N1CCN(C2(CNC(=O)c3ccco3)CCCCC2)CC1	4.5	260	
NCCC(=O)N[C@H](Cc1ccc(Cl)cc1Cl)C(=O)N1CCN(C2(CNC(=O)c3ccc(C(F)(F)F)cc3)CCCCC2)CC1	8.7	340	
NCCC(=O)N[C@H](Cc1ccc(Cl)cc1Cl)C(=O)N1CCN(C2(CNCc3ccccn3)CCCCC2)CC1	3	36	
COc1cccc(CC(=O)NCC2(N3CCN(C(=O)[C@@H](Cc4ccc(Cl)cc4Cl)NC(=O)CCN)CC3)CCCCC2)c1	1.8	7.6	Ki [3]: 650 nM; Ki [4]: 470 nM; Ki [5]: 2.8 µM
NCCC(=O)N[C@H](Cc1ccc(Cl)cc1Cl)C(=O)N1CCN(C2(CNCc3ccc(OC(F)(F)F)cc3)CCCCC2)CC1	2.4	22	
NCCC(=O)N[C@H](Cc1ccc(Cl)cc1Cl)C(=O)N1CCN(C2(CNC(=O)Cc3ccccc3)CCCCC2)CC1	1.6	8.8	Ki [3]: 710 nM; Ki [4]: 920 nM; Ki [6]: 6.4 nM; IC50 [7]: 260 nM; Inhibition [5]: 47%
NCCC(=O)N[C@H](Cc1ccc(Cl)cc1Cl)C(=O)N1CCN(C2(CN)CCCCC2)CC1	0.5	290	
NCCC(=O)N[C@H](Cc1ccc(Cl)cc1Cl)C(=O)N1CCN(C2(CNCc3ccccc3F)CCCCC2)CC1	4.7	12	Ki [8]: 13 nM; Ki [3]: 2300 nM; Ki [4]: 1400 nM; IC50 [9]: 760 nM; Inhibition [5]: 45%
NCCC(=O)N[C@H](Cc1ccc(Cl)cc1Cl)C(=O)N1CCN(C2(CNC(=O)C(F)(F)F)CCCCC2)CC1	0.9	490	

SMILES	Stimulation [1] [%]	Ki [2] [nM]	other results
COc1ccc(CC(=O)NCC2(N3CCN(C(=O)[C@@H](Cc4ccc(Cl)cc4Cl)NC(=O)CCN)CC3)CCCCC2)cc1OC	2.7	18	
CC(C)(C)c1ccc(C(=O)NCC2(N3CCN(C(=O)[C@@H](Cc4ccc(Cl)cc4Cl)NC(=O)CCN)CC3)CCCCC2)cc1	8.2	520	
NCCC(=O)N[C@H](Cc1ccc(Cl)cc1Cl)C(=O)N1CCN(C2(CNCCc3ccccc3)CCCCC2)CC1	0.4	11	Ki [3]: 3200 nM; Ki [4]: 1200 nM; IC50 [10]: 430 nM; Inhibition [5]: 44%
CC(C)(C)CCNCC1(N2CCN(C(=O)[C@@H](Cc3ccc(Cl)cc3Cl)NC(=O)CCN)CC2)CCCCC1	3.6	340	
NCCC(=O)N[C@H](Cc1ccc(Cl)cc1Cl)C(=O)N1CCN(C2(CNC(=O)c3ccc(OC(F)(F)F)cc3)CCCCC2)CC1	8.9	400	
COc1ccc(CC(=O)NCC2(N3CCN(C(=O)[C@@H](Cc4ccc(Cl)cc4Cl)NC(=O)CCN)CC3)CCCCC2)cc1	0.6	4.2	Ki [8]: 2.8 nM; Ki [3]: 1100 nM; Ki [4]: 540 nM; IC50 [9]: 150 nM; Ki [5]: 5.7 µM
CN(C)c1ccc(CNCC2(N3CCN(C(=O)[C@@H](Cc4ccc(Cl)cc4Cl)NC(=O)CCN)CC3)CCCCC2)cc1	4.2	110	
NCCC(=O)N[C@H](Cc1ccc(Cl)cc1Cl)C(=O)N1CCN(C2(CNCCCc3ccccc3)CCCCC2)CC1	2.8	60	
NCCC(=O)N[C@H](Cc1ccc(Cl)cc1Cl)C(=O)N1CCN(C2(CNC(=O)c3ccc([N+](=O)[O-])cc3)CCCCC2)CC1	6.7	120	
NCCC(=O)N[C@H](Cc1ccc(Cl)cc1Cl)C(=O)N1CCN(C2(CNC(=O)c3cccnc3)CCCCC2)CC1	4.3	220	
NCCC(=O)N[C@H](Cc1ccc(Cl)cc1Cl)C(=O)N1CCN(C2(CNCc3cccs3)CCCCC2)CC1	8.1	12	Ki [4]: 1900 nM; Ki [11]: 2400 nM
NCCC(=O)N[C@H](Cc1ccc(Cl)cc1Cl)C(=O)N1CCN(C2(CNC(=O)Cc3cccs3)CCCCC2)CC1	3.4	8.4	Ki [3]: 1100 nM; Ki [4]: 480 nM; Ki [5]: 4.6 µM
NCCC(=O)N[C@H](Cc1ccc(Cl)cc1Cl)C(=O)N1CCN(C2(CNC(=O)c3ccccc3)CCCCC2)CC1	5.1	220	
NCCC(=O)N[C@H](Cc1ccc(Cl)cc1Cl)C(=O)N1CCN(C2(CNC(=O)c3cccs3)CCCCC2)CC1	5.1	230	
NCCC(=O)N[C@H](Cc1ccc(Cl)cc1Cl)C(=O)N1CCN(C2(CNCC3CCCCC3)CCCCC2)CC1	5.1	220	
